Legend:
HCV1406 TCR = experiment: Surface plasmon resonance TCR-pMHC binding; conditions: authors' ranges based on SPR KD
HLA-A2 = conditions: thermal denaturation of peptide-HLA-A2 complexes; cited from earlier work
[1] = tested on: HCV1406 TCR-transduced T-cells; experiment: IFNγ release at high, intermediate and low antigen density; format: cell-based, human; conditions: peptide-loaded HepG2 cells, 18 hr, ELISA
Method in brief: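 Normal-donor PBL transduced with HCV1406 TCR, CD34-enriched and split into CD4+/CD8+ by immunomagnetic selection. HepG2 targets either peptide-pulsed for 2 h or transduced with NS3:1406–1415 minigene–GFP vectors and sorted for high uniform GFP. Co-culture 1:1, 37 °C, 18 h. IFNγ from 1x105 T-cells measured by ELISA in triplicate (mean, SD). CD4+ vs CD8+ compared by unequal-variance two-sample t-tests.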

[2] = tested on: HCV1406 TCR-transduced T-cells; experiment: Degranulation CD107a assay; format: cell-based, human; conditions: T2 cells pulsed with 10 μg/mL peptide, 1:1 co-culture, flow cytometry

KLVALGNNAV [I1412N]
affinity category of TCR-pMHC interaction compared to WT (HCV1406 TCR): low affinity
Tm of peptide-HLA-A2 (HLA-A2): 59 °C

KLVALGLNAV [I1412L]
affinity category of TCR-pMHC interaction compared to WT (HCV1406 TCR): moderate affinity

KLVALGINAV [WT]
Tm of peptide-HLA-A2 (HLA-A2): 64 °C
IFNγ secretion by CD8^+ T-cells, intermediate antigen density [1]: strong recognition

KLVALGVNAV [I1412V]
degranulation (surface CD107a) of CD4^+ TCR-transduced T-cells [2]: blunted compared to WT, I1412L, and V1408L
affinity category of TCR-pMHC interaction compared to WT (HCV1406 TCR): moderate affinity

KLTALGINAV [V1408T]
degranulation (surface CD107a) of CD4^+ TCR-transduced T-cells [2]: blunted compared to WT, I1412L, and V1408L
affinity category of TCR-pMHC interaction compared to WT (HCV1406 TCR): moderate affinity
Tm of peptide-HLA-A2 (HLA-A2): 69 °C

KLLALGINAV [V1408L]
affinity category of TCR-pMHC interaction compared to WT (HCV1406 TCR): moderate affinity
Tm of peptide-HLA-A2 (HLA-A2): 61 °C
